# Assay results: ChEMBL document CHEMBL1148400, “Synthesis of nitro esters of prednisolone, new compounds combining pharmacological properties of both glucocorticoids and nitric oxide” (J Med Chem, 2004)
# Test system: not listed separately
# Assay: Water solubility was determined
# Assay type: ADME
# Method in brief: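 Excess compound stirred in pH 7.4 phosphate buffer 3 h (25 °C), filtered 0.45 μm; saturated solution absorbance read at each compound's UV maximum and concentration derived against a standard solution; reported in mM.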
row,Compound,solubility [µM]
1,C[C@]12C=CC(=O)C=C1CCC1C2[C@@H](O)C[C@@]2(C)C1CC[C@]2(O)C(=O)COC(=O)CN1CCC(CCO[N+](=O)[O-])CC1 (some centres undefined),710
2,C[C@]12C=CC(=O)C=C1CCC1C2[C@@H](O)C[C@@]2(C)C1CC[C@]2(O)C(=O)COC(=O)c1ccc(CO[N+](=O)[O-])cc1 (some centres undefined),7
3,C[C@]12C=CC(=O)C=C1CCC1C2[C@@H](O)C[C@@]2(C)C1CC[C@]2(O)C(=O)COC(=O)CN1CCN(CCCO[N+](=O)[O-])CC1 (some centres undefined),53300
4,C[C@]12C=CC(=O)C=C1CCC1C2[C@@H](O)C[C@@]2(C)C1CC[C@]2(O)C(=O)COC(=O)CN1CCC(CCCO[N+](=O)[O-])CC1 (some centres undefined),150
5,C[C@]12C=CC(=O)C=C1CC[C@@H]1[C@@H]2[C@@H](O)C[C@@]2(C)[C@H]1CC[C@]2(O)C(=O)CO [PREDNISOLONE],270
6,C[C@]12C=CC(=O)C=C1CCC1C2[C@@H](O)C[C@@]2(C)C1CC[C@]2(O)C(=O)COC(=O)CN1CCN(CCO[N+](=O)[O-])CC1 (some centres undefined),21300

# Species on record: Mus musculus
# Assay: Compound was tested for the inhibition of neutrophil (PMN) extravasation in the zymosan-induced peritonitis mouse
# Assay type: functional
# Design: unit: PMN per peritoneal cavity
# Method in brief: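 Mice dosed i.p. at 13.8 μmol/kg (equimolar to 5 mg/kg prednisolone) 1 h before i.p. zymosan (1 mg in 0.5 mL saline); vehicle peanut oil. Polymorphonuclear cells recruited per peritoneal cavity counted at 4 h; % inhibition vs vehicle group; mean ± SEM, n = 5 mice/group; ANOVA with Bonferroni.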
row,Compound,Activity
1,C[C@]12C=CC(=O)C=C1CCC1C2[C@@H](O)C[C@@]2(C)C1CC[C@]2(O)C(=O)COC(=O)c1ccc(CO[N+](=O)[O-])cc1 (some centres undefined),4100000
2,C[C@]12C=CC(=O)C=C1CCC1C2[C@@H](O)C[C@@]2(C)C1CC[C@]2(O)C(=O)COC(=O)CN1CCN(CCCO[N+](=O)[O-])CC1 (some centres undefined),7800000
3,C[C@]12C=CC(=O)C=C1CCC1C2[C@@H](O)C[C@@]2(C)C1CC[C@]2(O)C(=O)COC(=O)CCCO[N+](=O)[O-] (some centres undefined),9100000
4,C[C@]12C=CC(=O)C=C1CCC1C2[C@@H](O)C[C@@]2(C)C1CC[C@]2(O)C(=O)COC(=O)CN1CCN(CCO[N+](=O)[O-])CC1 (some centres undefined),9000000

# Molecular target: T1, Glucocorticoid receptor (Homo sapiens) (UniProt P04150)
# T1 sequence (whole entry): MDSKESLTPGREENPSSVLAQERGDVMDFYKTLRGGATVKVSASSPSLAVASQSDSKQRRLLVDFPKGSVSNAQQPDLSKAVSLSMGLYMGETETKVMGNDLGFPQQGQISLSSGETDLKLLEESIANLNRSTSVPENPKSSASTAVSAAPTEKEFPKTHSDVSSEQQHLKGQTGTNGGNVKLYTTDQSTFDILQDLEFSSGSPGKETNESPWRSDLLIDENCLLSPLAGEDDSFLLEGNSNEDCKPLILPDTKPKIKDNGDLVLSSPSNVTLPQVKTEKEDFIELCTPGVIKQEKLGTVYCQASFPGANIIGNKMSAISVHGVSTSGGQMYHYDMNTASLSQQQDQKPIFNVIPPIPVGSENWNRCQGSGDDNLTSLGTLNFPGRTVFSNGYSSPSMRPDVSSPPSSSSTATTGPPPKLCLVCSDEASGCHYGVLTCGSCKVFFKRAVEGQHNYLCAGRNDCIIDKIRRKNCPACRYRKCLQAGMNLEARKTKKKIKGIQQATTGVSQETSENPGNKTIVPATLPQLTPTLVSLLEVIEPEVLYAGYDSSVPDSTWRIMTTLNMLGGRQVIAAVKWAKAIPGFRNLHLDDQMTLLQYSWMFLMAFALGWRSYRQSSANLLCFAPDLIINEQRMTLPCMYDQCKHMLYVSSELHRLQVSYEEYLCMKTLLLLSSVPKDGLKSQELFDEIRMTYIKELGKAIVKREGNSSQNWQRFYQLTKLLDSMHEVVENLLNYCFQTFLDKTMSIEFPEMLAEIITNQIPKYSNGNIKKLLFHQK
# Assay: Displacement of [3H]dexamethasone from glucocorticoid receptor of human blood mononuclear cells at 1 uM
# Method in brief: (§1)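 PBMC isolated from human blood by histopaque gradient; 1×10^6 cells in RPMI with 1% glutamine given 50 nM [3H]dexamethasone plus compound at 1 μM (from 10 mM DMSO stock; control 0.1% DMSO), 1 h at 37 °C. Four ice-cold PBS washes, bound label by scintillation minus nonspecific binding; fmol/mL and % specific displacement; n = 3.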
row,Compound,Displacement [%]
1,C[C@]12C=CC(=O)C=C1CCC1C2[C@@H](O)C[C@@]2(C)C1CC[C@]2(O)C(=O)COC(=O)CN1CCC(CCO[N+](=O)[O-])CC1 (some centres undefined),86
2,C[C@]12C=CC(=O)C=C1CCC1C2[C@@H](O)C[C@@]2(C)C1CC[C@]2(O)C(=O)COC(=O)c1ccc(CO[N+](=O)[O-])cc1 (some centres undefined),47
3,C[C@]12C=CC(=O)C=C1CCC1C2[C@@H](O)C[C@@]2(C)C1CC[C@]2(O)C(=O)COC(=O)CN1CCN(CCCO[N+](=O)[O-])CC1 (some centres undefined),83
4,C[C@]12C=CC(=O)C=C1CCC1C2[C@@H](O)C[C@@]2(C)C1CC[C@]2(O)C(=O)COC(=O)CCCO[N+](=O)[O-] (some centres undefined),87
5,C[C@]12C=CC(=O)C=C1CCC1C2[C@@H](O)C[C@@]2(C)C1CC[C@]2(O)C(=O)COC(=O)c1ccc(CO)cc1 (some centres undefined),57
6,C[C@]12C=CC(=O)C=C1CCC1C2[C@@H](O)C[C@@]2(C)C1CC[C@]2(O)C(=O)COC(=O)c1ccccc1CO[N+](=O)[O-] (some centres undefined),30
7,C[C@]12C=CC(=O)C=C1CCC1C2[C@@H](O)C[C@@]2(C)C1CC[C@]2(O)C(=O)COC(=O)CN1CCC(CCCO[N+](=O)[O-])CC1 (some centres undefined),81
8,C[C@]12C=CC(=O)C=C1CC[C@@H]1[C@@H]2[C@@H](O)C[C@@]2(C)[C@H]1CC[C@]2(O)C(=O)CO [PREDNISOLONE],56
9,C[C@]12C=CC(=O)C=C1CCC1C2[C@@H](O)C[C@@]2(C)C1CC[C@]2(O)C(=O)COC(=O)CN1CCN(CCO[N+](=O)[O-])CC1 (some centres undefined),66

# Molecular target: T1, Glucocorticoid receptor (Homo sapiens)
# Assay: Inhibition of [3H]dexamethasone binding to glucocorticoid receptor of human blood mononuclear cells
# Method in brief: as §1
row,Compound,[3H]dexamethasone bound [fmol/mL]
1,C[C@]12C=CC(=O)C=C1CCC1C2[C@@H](O)C[C@@]2(C)C1CC[C@]2(O)C(=O)COC(=O)CN1CCC(CCO[N+](=O)[O-])CC1 (some centres undefined),1.7
2,C[C@]12C=CC(=O)C=C1CCC1C2[C@@H](O)C[C@@]2(C)C1CC[C@]2(O)C(=O)COC(=O)c1cccc(CO[N+](=O)[O-])c1 (some centres undefined),19.8
3,C[C@]12C=CC(=O)C=C1CCC1C2[C@@H](O)C[C@@]2(C)C1CC[C@]2(O)C(=O)COC(=O)c1ccc(CO[N+](=O)[O-])cc1 (some centres undefined),6.6
4,C[C@]12C=CC(=O)C=C1CCC1C2[C@@H](O)C[C@@]2(C)C1CC[C@]2(O)C(=O)COC(=O)CN1CCN(CCCO[N+](=O)[O-])CC1 (some centres undefined),2.1
5,C[C@]12C=CC(=O)C=C1CCC1C2[C@@H](O)C[C@@]2(C)C1CC[C@]2(O)C(=O)COC(=O)CCCO[N+](=O)[O-] (some centres undefined),1.6
6,C[C@]12C=CC(=O)C=C1CCC1C2[C@@H](O)C[C@@]2(C)C1CC[C@]2(O)C(=O)COC(=O)c1ccc(CO)cc1 (some centres undefined),5.3
7,C[C@]12C=CC(=O)C=C1CCC1C2[C@@H](O)C[C@@]2(C)C1CC[C@]2(O)C(=O)COC(=O)c1ccccc1CO[N+](=O)[O-] (some centres undefined),8.7
8,C[C@]12C=CC(=O)C=C1CCC1C2[C@@H](O)C[C@@]2(C)C1CC[C@]2(O)C(=O)COC(=O)CN1CCC(CCCO[N+](=O)[O-])CC1 (some centres undefined),2.3
9,C[C@]12C=CC(=O)C=C1CC[C@@H]1[C@@H]2[C@@H](O)C[C@@]2(C)[C@H]1CC[C@]2(O)C(=O)CO [PREDNISOLONE],5.5
10,C[C@]12C=CC(=O)C=C1CCC1C2[C@@H](O)C[C@@]2(C)C1CC[C@]2(O)C(=O)COC(=O)CN1CCN(CCO[N+](=O)[O-])CC1 (some centres undefined),4.2
